High-throughput results deposited in PubChem by several laboratories.
FLuc stim CS: firefly luciferase counter-screen for stimulation assays | AID 1027 | activation factor at 10 µM | ATPlite luciferase biochemical, luminescence, 10 min; 0 = ATP-free wells, 1 = DMSO control | 200,000 tested, under 10 active | P08659;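 active means luciferase activation factor, scaled between plate controls, of at least 2 with compound at 10 µM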
Target sequence (P08659 whole entry, looked up): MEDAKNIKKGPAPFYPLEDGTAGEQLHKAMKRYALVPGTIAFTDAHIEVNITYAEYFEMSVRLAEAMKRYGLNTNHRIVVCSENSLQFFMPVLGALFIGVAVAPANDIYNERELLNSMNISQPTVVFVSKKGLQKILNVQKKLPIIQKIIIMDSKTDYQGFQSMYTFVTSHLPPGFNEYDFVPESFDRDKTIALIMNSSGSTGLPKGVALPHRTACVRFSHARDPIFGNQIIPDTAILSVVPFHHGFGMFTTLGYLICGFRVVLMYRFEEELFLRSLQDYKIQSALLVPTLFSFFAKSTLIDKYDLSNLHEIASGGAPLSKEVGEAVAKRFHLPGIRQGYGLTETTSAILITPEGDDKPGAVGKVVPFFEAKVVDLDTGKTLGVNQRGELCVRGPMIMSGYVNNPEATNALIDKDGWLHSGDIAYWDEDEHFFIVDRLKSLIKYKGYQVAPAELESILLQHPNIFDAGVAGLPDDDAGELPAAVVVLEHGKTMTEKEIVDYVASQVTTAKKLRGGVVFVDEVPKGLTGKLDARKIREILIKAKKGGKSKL
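Assay system: Luciferase/luciferin detection reagent, cell-free biochemical luciferase assay / Also added: ATP substrate / Schedule: 10 min at ambient temperature / Measured by: luminescence measurement of luciferase light output / Benchmarks: low control with PBS replacing ATP, high control enzyme plus ATP without compound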
NF-kB expr up: NF-kB expression increase, human neuronal cells; NF-kB reporter expression; active compounds read high; fold change at 12.5 µM; actives 1.6% (n = 190,000); in the data active means fold change above about 3.3
APP 5'UTR act: activates APP 5'UTR luciferase reporter; SH-SY5Y APP 5'UTR luciferase reporter, luminescence; zero percent = DMSO vehicle wells; activation, % at 2 µM; actives 1% (n = 190,000);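 active means activation above a set limit, based on mean plus 3 SD of controls, cut at about 140% in these data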
STAT1 activator: STAT1 signaling activation. NIH 3T3 STAT1-luciferase reporter, IFN-gamma, luminescence; 100% = IFN-gamma alone, no compound. activation (% of control), % at 5.5 µM. actives 2.6% (n = 200,000);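 active means activation above the screen-wide mean activation plus 3 SD, cut at about 130% in these data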;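 further: raw ratio to IFN-gamma control signal so 100% means no change and 0% no light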
FLuc inh counter: inhibits firefly luciferase, flagging false hits in luciferase inhibition screens; actives 1.5% (n = 200,000); inhibition, % at 10 µM; ATPLite firefly luciferase biochemical luminescence, 10 min; P08659;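 active means inhibition above about 50% when tested at 10 µM, limit read from the data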
An asterisk follows results filed as active; . = not tested or not shown. Compounds with a hit are over-represented: about 4.1% of the library has one in this group of screens.

SMILES	FLuc stim CS	NF-kB expr up	APP 5'UTR act	STAT1 activator	FLuc inh counter
CCOc1ccc(C(=O)Nc2cc(NC(=O)c3ccc(OCC)c(Cl)c3)cc(C(=O)O)c2)cc1Cl	1	3.68*	13.1	100.9	-2.1
Cc1noc(C)c1COC(=O)c1ccc(-c2nc3ccccc3s2)s1	1	2.88	15.4	112.7	3.9
Cc1ccc(/C(N)=N/OC(=O)Cc2ccccc2)cc1	0.8	2.38	53.1	132.9*	19.5
C/C(CC(=O)Nc1ccc(N(C)C)cc1)=N\NC(=O)c1ccccn1	1	1.17	115.1	139.6*	-3.2
CCOC(=O)c1sc(NC(C)=O)cc1C	1	1	9.9	98.4	-2.1
CSc1ccc(-c2ccco2)nn1	0.7	1.73	29.3	128.6*	27.3
COCCNc1cc(C)nc2cc(-c3ccc(C)cc3)nn12	0.7	1.52	4.0	119.4	34.8
Cc1ccccc1N=Nc1c(C)[nH]n(C(N)=S)c1=O	1	1.18	-7.6	106.9	0.2
COc1ccccc1C(=O)Nc1ccc2c(c1)OCO2	0.7	2.65	90.7	132.3*	30.6
CCOC(=O)c1sc(NC(=O)C2CCC2)cc1C	0.5	1.77	45.8	120.4	50.1*
Cc1cc(C(=O)N/N=C/c2ccc[nH]2)n[nH]1	1	4.4*	-5.0	101.7	2.6
Cc1c(C(=S)Nc2ccccc2)cnn1-c1ccccc1	1	1.79	27.6	125.0	3.7
Cc1cc(C)nc(NC(=O)/C=C/c2ccc3c(c2)OCO3)c1	0.3	3.31*	99.7	135.3*	70.9*
O=S(=O)(Nc1cccc(-c2nc3cccnc3s2)c1)c1ccc2c(c1)OCCO2	1.1	0.97	1.5	97.3	-7.3
NS(=O)(=O)c1ccc(CCNC(=O)CSc2ccsc2[N+](=O)[O-])cc1	1.1	0.95	-3.0	90.8	-7.1
Cc1ccc(CN2CCN(CCC(C)C)C(CCO)C2)s1 (stereo not drawn)	1	1.31	0.7	98.2	-1.8
Cc1nn(-c2ccccc2)c(N)c1-c1ccccc1	0.3	2.65	7.4	112.7	73.3*
CCC(C)OC(=O)n1ccc(C(=O)Nc2nccs2)n1 (stereo not drawn)	0.6	1.49	6.8	113.5	38.6
COc1ccc(-c2cc(CS(=O)(=O)c3ccccc3)on2)cc1	0.7	3.01	117.4	142.4*	28.9
CC(=O)Nc1ccc(-c2csc(NCc3ccco3)n2)cc1	0.7	3.69*	116.0	137.1*	27.1
CCOC(=O)c1c(N)sc(C(=O)Nc2ccccc2)c1C	0.2	7.1*	221.8*	105.9	84.2*
Nc1nc(-c2ccc(C(=O)O)cc2)cs1	1	1.19	40.1	100.9	-3.7
COc1ccc(OCC(=O)Nc2cccc(-c3nc4ccccc4o3)c2)cc1	0.9	1.75	113.1	148.3*	14.9
COc1cc(/C=C2\CC/C(=C\c3cc(OC)c(O)c(OC)c3)C2=O)cc(OC)c1O	1	0.67	-5.0	131.9*	-1.5
COc1ccc(/C(O)=C/C(=O)C(=O)Nc2c(C)n(C)n(-c3ccccc3)c2=O)cc1	1.1	1.18	-3.5	101.6	-6.0
SMILES	FLuc stim CS	NF-kB expr up	APP 5'UTR act	STAT1 activator	FLuc inh counter
COc1ccc(-c2[nH]ncc2-c2ccc3c(c2)OCCO3)c(O)c1	1.1	0.55	-19.7	83.0	-7.2
O=C(Nc1cccc([N+](=O)[O-])c1)Nc1cccc([N+](=O)[O-])c1	1	0.79	-4.6	91.1	-1.3
C(=C\c1nnc2c3ccccc3ncn12)/c1ccccc1	0.8	3.18	-72.5	148.1*	17.1
O=C(Nc1ccncc1)c1cncc(Br)c1	1	1	13.3	94.7	0.5
O=C(Nc1ncc(Cc2cccc(Cl)c2Cl)s1)C1CCCO1 (stereo not drawn)	1	3.1	81.1	143.8*	-2.1
COc1ccc(-c2cc(=O)c3c(O)c(OC)c(O)cc3o2)cc1	0.1	9.03*	151.7*	99.2	90.1*
COc1cccc(-c2cc(C(=O)N3C(C)CCCC3C)no2)c1 (stereo not drawn)	0.9	3.31*	71.4	136.4*	13.9
COC(=O)c1ccc(N=NN2CCCCC2)cc1	0.7	3.34*	150.6*	139.7*	25.5
Cc1ccc(CSc2nc3ccncc3[nH]2)cc1	0	5.19*	147.5*	35.2	98.0*
O=c1c2ccccc2nnn1COc1cccc2ccccc12	1	2.13	49.3	129.7*	0.5
O=C(O)c1cc(-c2ccc3c(c2)OCCO3)n[nH]1	0.6	0.99	5.7	101.4	39.5
Clc1ccc(C2=Nn3c(nnc3-c3cccnc3)SC2)s1	1.1	1.01	8.0	100.8	-8.2
Cc1nc(SCC(O)CO)c([N+](=O)[O-])[nH]1 (stereo not drawn)	1.1	3.51*	-1.1	102.5	-8.1
CCOC(=O)c1cc(-c2ccc(N)cc2)sc1N	0.9	3	19.3	139.4*	12.9
C=CCc1ccc(OCc2ccc(C(=O)OC)o2)c(OC)c1	0.6	3.41*	3.6	124.8	42.7
O=C(Nc1ccc2nc(-c3ccc(Br)o3)[nH]c2c1)c1ccco1	0.6	0.54	.	110.7	43.8
CCOC(=O)C(C)c1n[nH]c(=O)c2ccccc12 (stereo not drawn)	1	1.11	-7.6	97.8	-3.1
Cc1ccc(-c2cc(-c3ccccc3C)[nH]n2)c(O)c1	0.9	6.29*	120.5	94.4	8.8
NS(=O)(=O)c1ccc(N/C=C\C(=O)c2ccncc2)cc1	1	1.14	-23.0	107.9	-0.6
Fc1cccc(/C=N/N=C/c2cccc(F)c2)c1	1	1.12	37.9	146.9*	4.8
COc1ccc(CC(=O)NCCc2ccc(Cl)cc2Cl)cc1	1	0.84	2.1	98.9	-1.7
N#C/C(=C(/O)COC(=O)CSc1ccc2ccccc2c1)c1nc2ccccc2[nH]1	1	3.46*	8.2	101.7	0.5
Oc1ccc(N=C/C=C/c2cccc(Br)c2)cc1-c1nc2ccccc2s1	0.6	1.3	43.9	143.6*	38.4
Cn1c(=O)[nH]c(=O)c2c1nc(Sc1ncccn1)n2CCCc1ccccc1	1.1	1.06	-8.7	106.8	-5.0
CC1CC(C)CN(c2ncnc3c2cnn3Cc2ccc(Cl)cc2)C1 (stereo not drawn)	1.1	0.86	-5.8	97.1	-8.8
SMILES	FLuc stim CS	NF-kB expr up	APP 5'UTR act	STAT1 activator	FLuc inh counter
Cc1noc(C)c1CSc1nnc(-c2cc(Cl)ccc2Cl)n1N	1	1.4	16.0	107.3	-0.9
Cc1ccc(Cc2cnc(NC(=O)c3ccco3)s2)cc1	0.6	7.41*	128.0	116.6	44.0
O=C1Nc2ccc(Br)cc2C1(O)Cc1ccccn1 (stereo not drawn)	1	1.13	18.2	96.0	-2.9
Clc1ccc(-c2nnc(N3CCCC3)nn2)cc1	0.8	4.59*	43.6	137.0*	22.6
Cc1cc(/C=C2/C(=N)N3C(=NC2=O)SN=C3S(C)(=O)=O)c(C)n1-c1ccccc1F	0.1	2.81	60.0	112.0	93.3*
CC(NC(=O)CN(c1cccc(C(F)(F)F)c1)S(=O)(=O)c1ccc(Cl)c([N+](=O)[O-])c1)c1ccccc1 (stereo not drawn)	1.1	1.1	-8.5	92.1	-8.0
CCCN1C(=O)/C(=C2\SC(N3CCCCC3)=NC2=O)c2ccccc21	0.3	0.72	19.9	126.8	70.7*
CCOC(=O)C1(CCOc2ccccc2)CCN(Cc2ccncc2)CC1	1	1.14	-7.3	83.0	-1.1
